High-throughput results (PubChem)
hERG rescue: shields human hERG channel from block by proarrhythmic agents; Q12809; CHO-hERG, FluxOR thallium flux, dofetilide IC70 present; activation (rescue from dofetilide block), less the hit threshold, % at 10 µM; 310,000 compounds, 0.51% hits; AID 1511;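 active = activation above the mean of controls blocked by dofetilide plus 5 SD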;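 also: thallium influx through hERG after potassium depolarization seen as dye fluorescence rise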
KCNK9 inh: blocks the human KCNK9 two-pore domain potassium channel. HEK293 KCNK9, FluxOR thallium flux fluorescence; stronger effect = lower value. B-score at 10 µM. Q9NPC2. 310,000 compounds, 1.2% hits;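 active = ratio B-score over 3 SD below the library mean, with starting fluorescence within 5 SD of its mean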;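 also: negative B-score means less thallium flux so channel inhibition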
KCNK3 inh: human KCNK3 channel inhibition, primary screen; O14649; CHO-KCNK3 thallium flux, FluxOR fluorescence; stronger effect = lower value; B-score at 10 µM; 340,000 compounds, 0.84% hits; AID 602410;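 active = B-score under library mean minus 4 SD, starting fluorescence ratio at most library mean plus 5 SD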;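 also: more negative B-score means stronger inhibition of thallium flux through KCNK3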
Target sequence (O14649 whole entry, looked up): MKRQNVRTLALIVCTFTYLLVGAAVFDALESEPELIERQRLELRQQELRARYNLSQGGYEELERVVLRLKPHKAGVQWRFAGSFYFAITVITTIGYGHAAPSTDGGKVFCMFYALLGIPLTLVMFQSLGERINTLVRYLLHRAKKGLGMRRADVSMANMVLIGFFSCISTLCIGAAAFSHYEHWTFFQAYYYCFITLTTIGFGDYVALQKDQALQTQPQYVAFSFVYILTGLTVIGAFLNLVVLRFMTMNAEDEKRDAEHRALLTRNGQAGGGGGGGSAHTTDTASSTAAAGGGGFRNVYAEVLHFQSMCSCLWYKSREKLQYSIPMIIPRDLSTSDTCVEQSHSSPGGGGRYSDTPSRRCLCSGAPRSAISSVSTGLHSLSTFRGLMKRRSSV
KCNQ1 act: potentiators or activators of human KCNQ1 potassium channel; B-score at 10 µM; 310,000 compounds, 0.35% hits; AID 2648; CHO-K1 KCNQ1, thallium flux FluxOR fluorescence; stronger effect = higher value;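 active = fluorescence ratio B-score, a plate-corrected score, at least three library SD, with initial intensity B-score within 5 SD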
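assay system = CHO-K1 cells stably expressing KCNQ1 | medium = assay buffer, equal DMSO in all wells | timing = 37 °C overnight plating, 90-min dark dye load, 20-min compound pretreatment | measured by = kinetic FluxOR thallium fluorescence, 10-s 1-Hz baseline, 110-s post-stimulus read | measure = fluorescence change relative to baseline, converted to B score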
KCNQ1 block: inhibitors of human KCNQ1 potassium channel; 310,000 compounds, 1.3% hits; P51787; CHO-K1 KCNQ1, FluxOR thallium flux fluorescence; stronger effect = higher value; B-score at 10 µM; AID 2642;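 active = compounds whose thallium flux B-score, printed positive for inhibition, exceeds three library SD while starting fluorescence stays within three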;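 also: channel opened by potassium depolarization with thallium stimulus after 20 min compound exposure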
KCNK9 block conf: confirmation of human KCNK9 potassium channel inhibitors. shares compounds with KCNK9 inh. 4,900 compounds, 43% hits. HEK293 KCNK9 cells, FluxOR thallium flux fluorescence. AID 492992. inhibition, % at 10 µM;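 active = thallium signal inhibited by more than 5 SD of the compound-free buffer control wells, on both duplicate plates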;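 also: 0% = assay buffer control wells without compound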
Kir21 sel: selectivity of KCNK9 modulators against mouse Kir2.1 | shares compounds with KCNK9 inh | Kir2.1 cells, FluxOR thallium flux fluorescence | inhibition, % at 10 µM | 4,900 compounds, 4% hits | AID 492993;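 active = thallium signal drop more than 5 SD beyond the mean of the no-compound control wells, seen in both duplicate plates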;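 also: signal is fluorescence rise after thallium addition divided by baseline fluorescence; plate controls were assay buffer only for no effect and full block by chlorpromazine control for full effect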
KCNK9 uninduced: non-induced cell nonspecific activity of KCNK9 modulators; shares compounds with KCNK9 inh; non-induced KCNK9-HEK293, FluxOR thallium flux; inhibition, % at 10 µM; 4,900 compounds, 40% hits; AID 492997;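 active = thallium signal drop beyond 5 SD of the untreated control mean, on both duplicate plates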;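 also: plate controls were buffer only IC0 wells for no effect and SID17386958 at its maximal inhibitory level for full effect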
KCNK3 confirm: human KCNK3 channel inhibition, confirmation assay; shares compounds with KCNK3 inh; CHO-KCNK3 thallium flux, FluxOR fluorescence; 0% buffer, 100% carvedilol maximal block; ratio percent of control, % at 10 µM; 2,400 compounds, 99% hits;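 active = ratio percent of control, averaged over triplicates, above buffer control mean plus 5 SD, cut at about 64% in these data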;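 also: ratio is the fluorescence rise from min to max over baseline after thallium stimulus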
KCNK3 noninduced: counter-screen for KCNK3 inhibitors: effect in non-induced cells. shares compounds with KCNK3 inh. non-induced KCNK3 parental cells, FluxOR thallium flux; stronger effect = lower value. thallium flux ratio (lower = more inhibition) at 10 µM. 2,400 compounds, 40% hits;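 active = thallium flux ratio, averaged over three wells, more than 5 SD below the buffer control mean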;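 also: host cells are CHO cells without KCNK3 induction; ratio is peak minus trough fluorescence over baseline then normalized to buffer controls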
* hit, by the source's call; i = inactive; . = no result given. Hits are enriched below; roughly 3.1% of the tested compounds scored in any of these assays.

SMILES | hERG rescue | KCNK9 inh | KCNK3 inh | KCNQ1 act | KCNQ1 block | KCNK9 block conf | Kir21 sel | KCNK9 uninduced | KCNK3 confirm | KCNK3 noninduced
N#Cc1ccc(-c2ccco2)nc1SCC(=O)c1ccc(Cl)cc1 | -17 | -8.3* | -13* | i | i | 44%* | i | 38%* | 146* | 0.14*
CC1CCC2C(C1)OS(=O)(=O)NC2(C)C (stereo not drawn) | -5 | i | . | i | i | . | . | . | . | .
COc1ccc(/C=N/NC(=O)C(=O)NCc2cccnc2)cc1OC | -4 | i | i | i | i | . | . | . | . | .
COc1ccc(CN(C)C(=O)c2oc3ccccc3c2CSC)cc1F | -9 | -12* | -11* | i | i | 67%* | i | 30%* | 104* | i
COc1ccccc1N(C)S(=O)(=O)c1ccc(C(=O)Nc2nccs2)cc1 | . | . | i | . | . | . | . | . | . | .
CC(C)Cc1ccc(/C=C/C(=O)N2CCCCC2)cc1 | -9 | -9.8* | -13* | i | i | 74%* | i | 39%* | 114* | i
COc1cccc(NC(=O)C(NCCc2ccc(S(N)(=O)=O)cc2)c2ccccc2)c1 (stereo not drawn) | -12 | -9* | -8.7* | i | i | 38%* | i | 31%* | 106* | i
COc1ccc(Cl)cc1NC(=O)CN(C)C(C)C(=O)NC(=O)NC1CCCCC1 (stereo not drawn) | -16 | i | i | i | i | i | i | i | . | .
CCCCSc1nc(SCC(=O)NCc2ccco2)c2c3c(sc2n1)COC(C)(CC)C3 (stereo not drawn) | -21 | i | i | i | i | i | i | i | . | .
COc1cccc(OC)c1C(=O)Nc1cccnc1 | -11 | i | i | i | i | . | . | . | . | .
Cc1c(C(=O)c2ccc(Cl)c(Cl)c2)cnc2cc3c(cc12)OCO3 | -6 | -9.9* | -11* | i | i | 73%* | i | 44%* | 100* | i
CC(/C=N/NC(=O)c1nnn(-c2nonc2N)c1CN(C)C)=C\c1ccco1 | -7 | i | i | i | i | . | . | . | . | .
COc1ccccc1NC(=O)C12CC3CC(C1)CC(c1ccc(C)cc1)(C3)C2 | -12 | i | i | i | i | i | i | i | . | .
Cc1ccc(O)c(-c2cc(C(=O)NCc3ccncc3)[nH]n2)c1 | -4 | -11* | -9.2* | i | i | 55%* | i | 30%* | 107* | i
Fc1ccccc1N1CCN(Cc2nc(-c3ccccc3)no2)CC1 | -13 | i | i | i | i | i | i | i | . | .
O/N=C(\c1ccc(Cl)cc1Cl)c1ncc(C(F)(F)F)cc1Cl | -11 | -13* | -9.8* | i | i | 62%* | i | 44%* | 97* | 0.14*
COc1ccccc1OCCOc1ccc(/C=C2\C(=N)N3N=C(S(C)(=O)=O)SC3=NC2=O)cc1 | -26 | i | i | i | i | i | i | i | . | .
O=C1NN(c2ccc(F)c(Cl)c2)C(=O)/C1=C\c1cccc(OC(=O)c2cccs2)c1 | -11 | i | i | i | i | i | i | i | . | .
Cc1ccc(OC(=O)c2ccccc2)cc1C | . | . | i | . | . | . | . | . | . | .
COc1ccc(/C=N\NC(=O)c2cc(O)c(O)c(O)c2)cc1CN1CCN(c2ccc(F)cc2)CC1 | -11 | i | i | i | i | i | i | i | . | .
Cc1ccc(-c2c(C)sc3ncn(CC(=O)N4CCOCC4)c(=O)c23)cc1C | -12 | i | i | i | i | i | i | i | . | .
CCC(=O)c1ccc(OCC(=O)OCC(=O)NC2CCCCCCC2)cc1 | -11 | i | i | i | i | . | . | . | . | .
COc1ccc(CN(C(=O)CSc2nnc(-c3c[nH]c4ccccc34)o2)c2ccc(F)cc2)cc1OC | -17 | -8.8* | -14* | i | i | i | i | i | 105* | 0.13*
COc1ccc(NC(=O)/C(C#N)=C\c2ccc(N3CCOCC3)o2)cc1 | -22 | -8.7* | -12* | i | 10* | 48%* | 36%* | 76%* | 132* | 0.091*
CCNC(=O)CNC(=O)c1nn(Cc2ccccc2)c(=O)c2ccccc12 | 2 | -10* | -13* | i | i | 60%* | i | 24%* | 102* | i
SMILES | hERG rescue | KCNK9 inh | KCNK3 inh | KCNQ1 act | KCNQ1 block | KCNK9 block conf | Kir21 sel | KCNK9 uninduced | KCNK3 confirm | KCNK3 noninduced
COc1ccccc1/C=C(/CC(=O)NCc1ccc2c(c1)OCO2)c1nc2ccccc2s1 | -6 | -12* | -9.3* | i | i | 56%* | i | 29%* | 125* | 0.14*
COc1ccc(/C=N\NC(=O)c2sccc2C)cc1Cn1nc(C)cc1C | -15 | -8.2* | -8.8* | i | i | i | i | i | 88* | i
Cc1ccc(C(=O)NC(Cc2ccccc2C(F)(F)F)C(=O)O)cc1 (stereo not drawn) | . | . | i | . | . | . | . | . | . | .
COc1ccc(-n2nc(C(=O)NCC(=O)Nc3cc(OC)ccc3OC)c3ccccc3c2=O)cc1 | -4 | -14* | -11* | i | i | i | i | i | 89* | i
COC(=O)c1ccc(Oc2nc(C)cc(Oc3ccccc3)n2)cc1 | -11 | i | i | i | i | i | i | i | . | .
Cc1ccc(COc2ccccc2-c2cc(C(=O)N/N=C/c3cccnc3)[nH]n2)cc1 | -15 | -19* | -12* | i | i | 64%* | i | 26%* | 118* | i
Cc1ccc(S(=O)(=O)c2nc(NCc3ccc4c(c3)OCO4)sc2Cl)cc1 | -8 | -11* | i | i | i | 42%* | 32%* | 42%* | 130* | 0.16*
CC1(C)CC(=O)CC2(C1)NCC(c1ccccc1)c1c2[nH]c2ccccc12 (stereo not drawn) | -4 | -15* | -9.3* | i | i | 64%* | i | 34%* | 99* | i
O=C(Nc1ccccc1N1CCN(C(=O)c2ccccc2)CC1)c1ccc(Cl)cc1 | -22 | -13* | -15* | i | i | 37%* | i | i | 113* | i
CCN1C/C(=C\c2cc(OC)c(OC)c(OC)c2)C2=NN(c3ccccc3)C(c3cc(OC)c(OC)c(OC)c3)C2C1 (stereo not drawn) | . | . | i | . | . | . | . | . | . | .
Cc1csc(SCC(=O)Nc2nncs2)n1 | -9 | i | i | i | i | . | . | . | . | .
Cc1cc(C)c2nc(NNC(=O)c3ccc(S(=O)(=O)N4CC(C)CC(C)C4)cc3)sc2c1 (stereo not drawn) | -12 | i | i | i | i | i | i | i | . | .
